Measurements taken from ChEMBL document CHEMBL4138195, “Discovery of novel propargylamine-modified 4-aminoalkyl imidazole substituted pyrimidinylthiourea derivatives as multifunctional agents for the treatment of Alzheimer's disease” (Eur J Med Chem, 2018).
Activity calls are given as the source filed them. The calls are words filed in the database; no cut-off is given here.

What was measured:
[1] = biological target: Butyrylcholinesterase (Rattus norvegicus) (UniProt Q9JKC1); assay: Inhibition of BuChE in rat serum at 40 uM using butyrylthiocholine iodide as substrate after 20 mins by Ellman's method
Sequence of Butyrylcholinesterase (Rattus norvegicus) (Q9JKC1 as listed by the source): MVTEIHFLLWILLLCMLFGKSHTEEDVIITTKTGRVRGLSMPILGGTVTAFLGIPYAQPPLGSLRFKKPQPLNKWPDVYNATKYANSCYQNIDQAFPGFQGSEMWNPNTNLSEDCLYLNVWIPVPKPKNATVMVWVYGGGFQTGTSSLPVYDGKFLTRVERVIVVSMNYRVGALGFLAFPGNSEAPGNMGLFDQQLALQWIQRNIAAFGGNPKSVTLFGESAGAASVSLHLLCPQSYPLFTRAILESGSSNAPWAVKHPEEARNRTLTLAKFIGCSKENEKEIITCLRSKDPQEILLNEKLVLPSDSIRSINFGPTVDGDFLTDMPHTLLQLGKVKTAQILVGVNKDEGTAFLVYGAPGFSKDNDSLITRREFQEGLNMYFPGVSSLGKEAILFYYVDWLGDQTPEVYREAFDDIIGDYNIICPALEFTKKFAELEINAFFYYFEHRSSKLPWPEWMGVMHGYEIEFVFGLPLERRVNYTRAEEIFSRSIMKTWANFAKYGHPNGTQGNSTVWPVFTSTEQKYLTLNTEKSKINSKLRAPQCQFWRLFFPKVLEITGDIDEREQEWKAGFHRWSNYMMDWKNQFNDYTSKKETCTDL

Acetylcholinesterase = biological target: T1, Acetylcholinesterase (Rattus norvegicus, UniProt P37136); assay: Inhibition of AChE in rat cortex homogenate using acetylthiocholine iodide as substrate after 20 mins by Ellman's method
T1 sequence (P37136 whole entry): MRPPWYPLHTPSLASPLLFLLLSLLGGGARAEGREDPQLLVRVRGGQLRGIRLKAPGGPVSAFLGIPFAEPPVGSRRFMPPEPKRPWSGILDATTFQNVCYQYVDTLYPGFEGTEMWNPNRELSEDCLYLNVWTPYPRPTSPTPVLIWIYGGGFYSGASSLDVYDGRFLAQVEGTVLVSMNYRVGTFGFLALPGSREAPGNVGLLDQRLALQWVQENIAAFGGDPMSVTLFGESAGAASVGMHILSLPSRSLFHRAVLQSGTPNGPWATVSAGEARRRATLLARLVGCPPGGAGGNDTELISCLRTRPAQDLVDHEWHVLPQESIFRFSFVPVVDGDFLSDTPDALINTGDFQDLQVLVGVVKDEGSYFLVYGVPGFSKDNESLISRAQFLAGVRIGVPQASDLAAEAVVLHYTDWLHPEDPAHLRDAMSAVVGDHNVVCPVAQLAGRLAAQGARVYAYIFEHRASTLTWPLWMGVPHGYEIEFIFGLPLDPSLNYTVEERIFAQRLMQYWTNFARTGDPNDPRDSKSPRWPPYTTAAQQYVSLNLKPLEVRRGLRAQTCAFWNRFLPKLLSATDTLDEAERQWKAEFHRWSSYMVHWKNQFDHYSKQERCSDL

Rattus norvegicus = species on record: Rattus norvegicus; assay: Selectivity index, ratio of IC50 for BuChE in rat serum to IC50 for AChE in rat cortex homogenate; format: tissue-based
[2] = biological target: T2, Amine oxidase [flavin-containing] B (Homo sapiens, UniProt P27338)
T2 sequence (P27338 whole entry): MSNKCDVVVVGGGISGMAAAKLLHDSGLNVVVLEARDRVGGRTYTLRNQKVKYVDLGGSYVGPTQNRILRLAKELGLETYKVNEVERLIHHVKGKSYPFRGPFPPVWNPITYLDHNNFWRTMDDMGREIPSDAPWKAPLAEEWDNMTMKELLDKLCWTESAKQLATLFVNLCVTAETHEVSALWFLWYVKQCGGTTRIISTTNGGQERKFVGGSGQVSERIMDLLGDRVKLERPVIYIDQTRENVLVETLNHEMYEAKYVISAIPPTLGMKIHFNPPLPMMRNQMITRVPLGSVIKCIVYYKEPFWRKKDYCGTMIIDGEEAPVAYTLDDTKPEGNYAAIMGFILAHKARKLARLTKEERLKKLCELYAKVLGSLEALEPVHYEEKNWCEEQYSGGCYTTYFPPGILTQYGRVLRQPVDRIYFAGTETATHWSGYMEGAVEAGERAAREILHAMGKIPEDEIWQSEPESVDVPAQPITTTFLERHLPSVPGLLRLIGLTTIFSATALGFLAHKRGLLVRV

Homo sapiens = species on record: Homo sapiens; assay: Selectivity index, ratio of IC50 for recombinant human MAOA to IC50 for recombinant human MAOB
How it was run: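 Recombinant human MAO-A (12.5 µg/mL) or MAO-B (75 µg/mL) preincubated 15 min at 37 °C with compound (diluted from 10 mM DMSO stock in 50 mM KH2PO4, pH 7.4). Amplex Red working solution added: 2 mM p-tyramine (MAO-A) or benzylamine (MAO-B), 2 U/mL HRP. After 15 min at 37 °C, fluorescence read (ex 545/em 590), background from enzyme-free wells subtracted.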

[3] = Metal chelating activity assessed as compound-Fe3+ complex formation at 40 uM in presence of FeCl3 after 30 mins by UV-visible spectrophotometric analysis
How it was run: (§1)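 UV–vis spectra (200–500 nm) of compound at 40 µM final, alone or with CuCl2, FeSO4, FeCl3 or ZnCl2 (20 µM final), after 30 min in 20 mM HEPES, 150 mM NaCl, pH 7.4, at room temperature.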

[4] = Metal chelating activity assessed as compound-Zn2+ complex formation at 40 uM in presence of ZnCl2 after 30 mins by UV-visible spectrophotometric analysis; how it was run: as §1
[5] = Inhibition of Cu2+-mediated amyloid beta (1 to 42) (unknown origin) aggregation at 50 uM after 24 hrs by dot blot assay
How it was run: (§2)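 Aβ1-42 (2000 µM stock in 1% ammonium hydroxide) diluted in […], pH 6.6. Peptide 25 µM ± Cu(II) 25 µM ± compound 50 µM, incubated 37 °C for 24 h. Samples spotted on nitrocellulose, blocked in 5% milk, probed overnight at 4 °C with A11 (oligomers) or 6E10 (total Aβ), HRP secondary, densitometry. N = 4, mean ± SEM; EGCG control.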

[6] = Inhibition of Cu2+-induced amyloid beta (1 to 42 residues) (unknown origin) aggregation assessed as reduction in amyloid beta fibril load at 50 uM after 24 hrs by phosphotungstic acid staining-based transmission electron microscopic method
How it was run: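 Aβ1-42 (25 µM) ± CuCl2 (25 µM) ± compound (50 µM) in HEPES/NaCl pH 6.6, incubated 24 h at 37 °C. Aliquots placed on carbon-coated copper grids for 30 min, stained 20 s with 2% phosphotungstic acid, imaged by TEM. Clioquinol as comparator.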

[7] = Inhibition of Cu2+-mediated amyloid beta (1 to 42) peptide-induced cytotoxicity in E17 Sprague-Dawley rat primary cortical neurons assessed as neuroprotective activity by measuring increase in cell viability at 1 uM after 24 hrs by MTT assay
How it was run: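 Rat E17 primary cortical neurons after 9 days in culture. Aβ1-42 samples, prepared as for the dot blot (± Cu2+, ± compound), added to the cultures at 1 µM for 24 h. Viability by MTT, normalized to the vehicle group. EGCG and clioquinol as positive controls.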

[8] = biological target: Amyloid-beta precursor protein (Homo sapiens) (UniProt P05067); assay: Inhibition of amyloid beta (1 to 42) (unknown origin) self aggregation at 50 uM incubated at 37 degC for 24 hrs by dot immunoblot assay; how it was run: as §2
Sequence of Amyloid-beta precursor protein (Homo sapiens) (P05067 whole entry, the tested form may be a part): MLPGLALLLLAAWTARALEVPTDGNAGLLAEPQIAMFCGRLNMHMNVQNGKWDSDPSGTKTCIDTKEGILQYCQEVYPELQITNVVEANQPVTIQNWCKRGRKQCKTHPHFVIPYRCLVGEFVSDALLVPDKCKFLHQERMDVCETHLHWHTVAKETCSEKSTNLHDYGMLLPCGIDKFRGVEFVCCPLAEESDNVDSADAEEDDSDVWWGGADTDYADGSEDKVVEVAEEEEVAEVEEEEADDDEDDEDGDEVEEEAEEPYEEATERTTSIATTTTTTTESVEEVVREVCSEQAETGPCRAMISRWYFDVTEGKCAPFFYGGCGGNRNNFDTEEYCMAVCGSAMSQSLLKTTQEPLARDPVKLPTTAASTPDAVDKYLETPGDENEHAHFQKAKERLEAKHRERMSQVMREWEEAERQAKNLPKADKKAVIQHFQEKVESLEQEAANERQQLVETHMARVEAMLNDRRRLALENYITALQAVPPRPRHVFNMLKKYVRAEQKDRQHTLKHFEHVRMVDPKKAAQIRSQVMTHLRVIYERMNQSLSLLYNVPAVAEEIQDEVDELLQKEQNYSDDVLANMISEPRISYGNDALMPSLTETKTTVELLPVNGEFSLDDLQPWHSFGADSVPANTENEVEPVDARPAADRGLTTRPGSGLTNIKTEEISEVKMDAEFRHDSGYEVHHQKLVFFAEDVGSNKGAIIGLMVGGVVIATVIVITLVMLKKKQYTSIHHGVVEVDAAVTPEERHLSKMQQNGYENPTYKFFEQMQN

[9] = Inhibition of Cu2+-induced amyloid beta (1 to 42 residues) (unknown origin) aggregation at 50 uM incubated at 37 degC for 24 hrs by dot immunoblot assay; how it was run: as §2
[10] = Inhibition of Cu2+-mediated amyloid beta (1 to 42) (unknown origin) aggregation at 50 uM after 24 hrs by dot blot assay

## C#CCN(C)Cc1cn(-c2cc(NC(=S)NCC)ncn2)cn1
[1]
  inhibition: 12.6%
Acetylcholinesterase
  IC50: 324 nM
Rattus norvegicus
  Ratio IC50: > 123
[2]
  IC50: 1430 nM
Homo sapiens
  Ratio IC50: > 35
[3]
  Activity: inactive
[4]
  Activity: inactive
[5]
  inhibition: Active
[6]
  inhibition: Active
[7]
  Activity: Active
[8]
  inhibition: inactive
[9]
  inhibition: Active
[10]
  inhibition: Active
